Data published in ChEMBL document CHEMBL1909628, “Discovery of 6-substituted indole-3-glyoxylamides as lead antiprion agents with enhanced cell line activity, improved microsomal stability and low toxicity” (Eur J Med Chem, 2011).

How the values were obtained:
[1] = species: Danio rerio; test: Toxicity in zebrafish assessed as yolk deformities at 5 uM treated at 48 hrs post-fertilization measured after 3 days by acridine orange staining method; format: organism-based; settings: in vivo, 72 h
In short: (§1)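 Zebrafish larvae dosed at 5 uM from 48 hpf for three days (28 °C, E3 medium, 1% DMSO). Stained with acridine orange at 1 mg/mL in E3 for 30 min, then washed 3 × 10 min. Anesthetized with tricaine, mounted in 1% low-melt agarose with tricaine, and examined by microscopy for apoptosis and deformities.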

[2] = (§2) Toxicity in zebrafish assessed as organism survival at 5 uM treated at 48 hrs post-fertilization measured after 3 days; format: organism-based, Danio rerio; settings: in vivo
In short: (§3)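 AB wild-type zebrafish embryos dechorionated with pronase at 48 hpf, 3 per well in methylene blue-free E3 medium. Dosed at 5 uM from 10 mM DMSO stocks (1% v/v DMSO). Kept at 28 °C for 72 h without food; survival scored at day 5 versus vehicle controls. Two experiments, each in triplicate.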

[3] = Antiprion activity against PrPsc infected in mouse SMB.s15 cells assessed as complete clearance of PrPSc after 5 days by dot blot analysis; format: cell-based; settings: SMB.s15, 120 h
In short: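 SMB.s15 cells (scrapie-infected, mesodermal origin) in Medium 199 with 10% newborn calf and 5% fetal calf serum, seeded at 12,000 cells/well, 24 h attachment. Compound added from DMSO stock via HBSS dilution, 5 days at 37 °C. Lysates dot-blotted, proteinase K digestion (1 h, 37 °C), guanidine thiocyanate, anti-PrP 6H4 mAb, ECL. Triplicate, PrPSc relative to DMSO-only control.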

[4] = species: Danio rerio; test: Toxicity in zebrafish assessed as induction of apoptosis at 5 uM treated at 48 hrs post-fertilization measured after 3 days by acridine orange staining method; format: organism-based; settings: in vivo, 72 h; in short: as §1
[5] = Cytotoxicity against mouse SMB.s15 cells at 20 uM after 5 days by MTT assay; format: cell-based; settings: smb.s15, 120 h
In short: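 SMB.s15 cells at 12,000 cells/well, exposed to compound for 5 days at 37 °C (DMSO stock diluted via HBSS into medium). Viability measured by MTT assay per the reagent's standard protocol.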

[6] = species: Danio rerio; test: Toxicity in zebrafish assessed as otic capsule deformities at 5 uM treated at 48 hrs post-fertilization measured after 3 days by acridine orange staining method; format: organism-based; settings: in vivo, 72 h; in short: as §1
[7] = Antiprion activity against PrPsc infected in mouse ScN2a cells assessed as complete clearance of PrPSc after 5 days by ELISA; format: cell-based; settings: 120 h
In short: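 ScN2a cells (N2a infected with RML prion strain) seeded at 4×10^5 cells/well in MEM with 10% FBS, GlutaMax, geneticin. Compound added 4 h after seeding, 0.5% final DMSO, 5 days at 37 °C. Lysates captured on D18 Fab-coated ELISA plates overnight at 4 °C, HRP-D13 detection, ABTS, absorbance at 405 nm. Dose-response curves from three independent experiments.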

[8] = Metabolic stability in mouse liver microsomes assessed as compound remaining after 30 mins by HPLC analysis; format: ADME, Microsome; settings: read-out: Stability
In short: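 Mouse liver microsomes (0.5 mg/mL stock) in 0.2 M potassium phosphate pH 7.0 with DL-isocitrate, MgCl2 and isocitrate dehydrogenase. Preincubated 5 min at 37 °C, then started with NADPH. Sampled at t=0 and after 30 min at 37 °C, quenched in ice-cold acetonitrile with internal standard. Analysed by C18 HPLC, UV at 267 nm, in triplicate.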

[9] = species: Danio rerio; test: Toxicity in zebrafish assessed as swim bladder deformities at 5 uM treated at 48 hrs post-fertilization measured after 3 days by acridine orange staining method; format: organism-based; settings: in vivo, 72 h; in short: as §1
[10] = test system: ScN2a; test: Cytotoxicity against mouse ScN2a cells up to 32 uM; format: cell-based
In short: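 ScN2a cells seeded separately in 96-well plates. Calcein cell viability assay run in parallel with the ELISA screen, up to 32 uM maximum.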

[11] = (§4) Toxicity in zebrafish assessed as mortality rate at 5 uM measured after 72 hrs; format: organism-based, Danio rerio; settings: in vivo, read-out: Activity; in short: as §3
[12] = Solubility of the compound; format: physicochemical
[13] = species: Danio rerio; test: as §2; format: organism-based; settings: in vivo, 72 h, 5 µM; in short: as §3
[14] = species: Danio rerio; test: as §4; format: organism-based; settings: in vivo, 72 h, 5 µM; in short: as §3

Structure (SMILES) | Activity [1] | survival at 72 h, 5 µM [2] [%] | EC50 [3] [nM] | Activity [4] | Activity [5] | Activity [6] | EC50 [7] [nM] | remaining at 0.5 h [8] [%] | Activity [9] | Activity [10] | mortality at 72 h, 5 µM [11] [%] | solubility [12] | Activity [13] | Activity [14]
COc1ccc(NC(=O)C(=O)c2c[nH]c3cc(C#N)ccc23)cc1 | Non-toxic | 100 | 2.2 | Non-toxic | Non-toxic | Non-toxic | 11 | 87.5 | Non-toxic | Non-toxic |  |  |  | 
Cc1ccc(NC(=O)C(=O)c2c[nH]c3cc(C#N)ccc23)cc1 |  | 100 | 10.9 |  | Non-toxic |  | 26 | 88.2 |  | Non-toxic | 20 |  |  | 
O=C(Nc1ccc(-n2ccnc2)cc1)C(=O)c1c[nH]c2ccccc12 |  |  | 1.3 |  | Non-toxic |  | 16 |  |  | Non-toxic |  | Insoluble |  | 
O=C(Nc1ccc(-c2nnco2)cc1)C(=O)c1c[nH]c2ccccc12 |  |  |  |  |  |  |  |  |  |  |  | Insoluble |  | 
O=C(Nc1ccc(-n2cncn2)cc1)C(=O)c1c[nH]c2ccccc12 |  |  |  |  |  |  |  |  |  |  |  | Insoluble |  | 
Cn1ccc(-c2ccc(NC(=O)C(=O)c3c[nH]c4ccccc34)cc2)n1 |  |  |  |  |  |  |  |  |  |  |  | Insoluble |  | 
Cc1ccc2c(C(=O)C(=O)Nc3ccc(N4CCOCC4)cc3)c[nH]c2c1 | Non-toxic | 100 | 3.1 | Non-toxic | Non-toxic | Non-toxic |  |  | Non-toxic | Non-toxic | 20 |  |  | 
O=C(Nc1ccc(-n2cccc2)cc1)C(=O)c1c[nH]c2ccccc12 |  |  | 6 |  | Non-toxic |  |  |  |  | Non-toxic |  | Insoluble | Toxic | 
Cc1ccc(NC(=O)C(=O)c2c[nH]c3ccccc23)cc1 |  |  | 130 |  | Non-toxic |  | 206 | 64.9 |  | Non-toxic |  |  | Toxic | Non-toxic
O=C(Nc1ccc(-n2cccn2)cc1)C(=O)c1c[nH]c2ccccc12 | Non-toxic |  | 1 | Non-toxic | Non-toxic | Non-toxic | 14 | 93.6 | Non-toxic | Non-toxic |  | Insoluble | Toxic | 
